From ChEMBL document CHEMBL1148107, “Phomadecalins A-D and phomapentenone A: new bioactive metabolites from Phoma sp. NRRL 25697, a fungal colonist of Hypoxylon stromata” (2002)
Activity calls are given as the source filed them. The calls are words filed in the database; no cut-off is given here.

Key:
[1] = test system: Bacillus subtilis; assay: Antimicrobial activity against Bacillus subtilis ATCC 6051 at 200 ug/disk; type: functional; details: read-out: IZ
How it was run: (§1)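 Standard disk diffusion assay with 200 µg of compound applied per disk. Activity was read as the diameter (mm) of the zone of growth inhibition around the disk.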

[2] = test system: Staphylococcus aureus; assay: Antimicrobial activity against Staphylococcus aureus ATCC 29213 at 200 ug/disk; type: functional; details: read-out: IZ; how it was run: as §1
[3] = test system: Candida albicans; assay: Antimicrobial activity against Candida albicans ATCC 90029 at 200 ug/disk; type: functional, organism-based; how it was run: as §1

**Q.** For `C=C(CO)[C@@]12O[C@@H]1[C@@]1(C)C(=C[C@H]2O)C=CC[C@@H]1C` [PHOMADECALIN A], which zone of inhibition at 200 µg/disc [1] is on record?
**A.** The zone of inhibition at 200 µg/disc was 18 mm.

**Q.** What about the zone of inhibition at 200 µg/disc [2] of the same compound?
**A.** Its zone of inhibition at 200 µg/disc is 10 mm.

**Q.** What about the Activity [3] of the same compound?
**A.** Its Activity is “inactive”.

**Q.** Which results are given for `C=C(COC(C)=O)[C@@]12O[C@@H]1[C@@]1(C)C(=C[C@H]2O)C=C[C@@H](O)[C@@H]1C` [PHOMADECALIN B]?
**A.** zone of inhibition at 200 µg/disc [1]: 10 mm; zone of inhibition at 200 µg/disc [2]: 8 mm; Activity [3]: inactive

**Q.** With `C=C(CO)[C@@]12O[C@@H]1[C@@]1(C)C(=C[C@H]2O)C=CC(=O)[C@@H]1C` [PHOMADECALIN C] as the compound, how does the zone of inhibition at 200 µg/disc [1] read?
**A.** Its zone of inhibition at 200 µg/disc is 12 mm.

**Q.** How did the zone of inhibition at 200 µg/disc [1] turn out when `C=C(CO)[C@@]12O[C@@H]1[C@@]1(C)C(=C[C@H]2O)C=C[C@@H](O)[C@@H]1C` [PHOMADECALIN D] was run?
**A.** Its zone of inhibition at 200 µg/disc is 9 mm.

**Q.** And the zone of inhibition at 200 µg/disc [2]?
**A.** The zone of inhibition at 200 µg/disc was 8 mm.

**Q.** And the Activity [3]?
**A.** Its Activity is “inactive”.
